Among the data in ChEMBL document CHEMBL1955785, “SAR and biological evaluation of 3-azabicyclo[3.1.0]hexane derivatives as μ opioid ligands” (Bioorg Med Chem Lett, 2012) are Ki and inhibition values, retold here.

Experiment [1] in a line: Displacement of [3H]DAMGO from mu opioid receptor in dog brain after 90 mins by scintillation counting. The arrangement: species or system Canis lupus familiaris.
For experiment [2], the target named is Mu-type opioid receptor (Cavia porcellus) (UniProt P97266). Kind of experiment: Antagonist activity at mu opioid receptor in guinea pig longitudinal muscle myenteric plexus assessed as inhibition of DAMGO-induced twitch tension at 1 uM after 10 mins. In kind it is functional. In a few lines:
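Isolated guinea-pig myenteric plexus-longitudinal muscle was stimulated electrically at 0.1 Hz with a 1 ms pulse width at supramaximal voltage, then washed and rested for 20 min. Kappa antagonist nor-binaltorphimine (1 µM, 10 min) and captopril (1 µM) were added. Test compound was added once twitches plateaued, and 10 min later a cumulative DAMGO dose response was built (3 min contact, 1 min recording per concentration).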

Experiment [3] is described as follows: Displacement of [3H]U-69,593 from kappa opioid receptor in dog brain after 90 mins by scintillation counting. Details: species or system Canis lupus familiaris. In general terms: In a radioligand displacement assay an active substance lowers the binding of a labelled ligand.
A short description of experiment [4]: Displacement of [3H]DPDPE from delta opioid receptor in dog brain after 90 mins by scintillation counting. The arrangement: species or system Canis lupus familiaris.
Experiment [5] has as its target T1, Mu-type opioid receptor (Homo sapiens, UniProt P35372). Kind of experiment: Antagonist activity at human mu opioid receptor by GTP-gamma S binding assay. In general terms: GTPγS resists hydrolysis and so accumulates on activated G proteins.
In experiment [6] the target is T1, Mu-type opioid receptor. The experiment in a line: Displacement of [3H]DAMGO from human mu opioid receptor. The procedure, abridged:
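Human μ receptor filter-binding assay using [3H]DAMGO as the radioligand; Ki derived from displacement.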

Each structure is given as a SMILES string.

T1 sequence (P35372 whole entry): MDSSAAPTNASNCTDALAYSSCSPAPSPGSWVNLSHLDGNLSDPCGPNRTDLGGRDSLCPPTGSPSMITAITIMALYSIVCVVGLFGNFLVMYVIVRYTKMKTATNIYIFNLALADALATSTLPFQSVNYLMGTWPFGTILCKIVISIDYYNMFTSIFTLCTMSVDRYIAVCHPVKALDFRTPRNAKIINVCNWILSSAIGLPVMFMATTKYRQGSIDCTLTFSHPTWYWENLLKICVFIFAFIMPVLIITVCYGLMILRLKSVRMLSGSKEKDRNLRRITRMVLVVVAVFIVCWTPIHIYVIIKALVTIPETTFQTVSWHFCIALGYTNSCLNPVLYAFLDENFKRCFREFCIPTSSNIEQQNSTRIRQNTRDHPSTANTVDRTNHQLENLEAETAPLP
Mu-type opioid receptor (Cavia porcellus), sequence (P97266 whole entry): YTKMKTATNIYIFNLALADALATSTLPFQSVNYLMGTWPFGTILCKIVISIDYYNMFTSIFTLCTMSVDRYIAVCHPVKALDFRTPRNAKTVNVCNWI

For the molecule `CC[C@]1(c2cccc(NS(C)(=O)=O)c2)[C@@H]2CN(CCCc3ccccc3)C[C@@H]21`, the inhibition constant (Ki) came out at 1.5 nM in experiment [1], 67 nM in experiment [3] and 79 nM in experiment [4]. For the same molecule, in experiment [2], the inhibition was less than 10%.
For the molecule `C[C@]1(c2cccc(NS(C)(=O)=O)c2)[C@@H]2CN(CC3Cc4ccccc4C3)C[C@@H]21`, the Ki came to 0.55 nM in experiment [1]; 0.3 nM at Mu-type opioid receptor [5]; 0.81 nM on Mu-type opioid receptor [6]; 51 nM in experiment [3]; 384 nM in experiment [4]. Further, the inhibition in experiment [2] was less than 10%.
Take `CC[C@]1(c2cccc(NS(C)(=O)=O)c2)[C@@H]2CN(CC(O)Cc3ccccc3)C[C@@H]21` (stereo not given in full): the Ki was found to be 2.6 nM in experiment [1]; 2.5 nM on Mu-type opioid receptor [5]; 6.6 nM at Mu-type opioid receptor [6]; 70 nM in experiment [3]; 595 nM in experiment [4].
On to `CCCCCCN1C[C@@H]2[C@H](C1)[C@@]2(CCC)c1cccc(NS(C)(=O)=O)c1`, for which the Ki in experiment [1] was 10 nM; in experiment [3], 328 nM; in experiment [4] it was 66 nM. The inhibition in experiment [2] was less than 10%.
As for `CCCCCCN1C[C@@H]2[C@H](C1)[C@@]2(C)c1cccc(NS(=O)(=O)CCC)c1`, the Ki in experiment [1] is 104 nM; in experiment [3], 1330 nM; in experiment [4] it was more than 10000 nM.
Regarding `C[C@]1(c2cccc(NS(C)(=O)=O)c2)[C@@H]2CN(CCCc3ccccc3)C[C@@H]21`, the Ki is 4.1 nM in experiment [1], 3.5 nM on Mu-type opioid receptor [5], 94 nM in experiment [3] and 183 nM in experiment [4]. The inhibition in experiment [2] was less than 10%.
Consider `CCCCCCN1C[C@@H]2[C@H](C1)[C@@]2(C)c1cccc(NS(C)(=O)=O)c1`, for which the Ki in experiment [1] amounted to 14 nM; in experiment [3] it was 270 nM; in experiment [4], 869 nM. Also, in experiment [2], the inhibition was less than 10%.
Consider `CCCCCCN1C[C@@H]2[C@H](C1)[C@@]2(C)c1cccc(NS(=O)(=O)CCOC)c1`, for which the Ki in experiment [1] was determined as 10 nM; in experiment [3], 172 nM; in experiment [4], 464 nM. In addition, the inhibition in experiment [2] is more than 10%.
Turning to `CCCCCCN1C[C@@H]2[C@H](C1)[C@]2(c1cccc(NS(C)(=O)=O)c1)C(C)C`, the Ki in experiment [1] came out at 3 nM; in experiment [3], 48 nM; in experiment [4], 308 nM. Moreover, the inhibition in experiment [2] worked out at 32%.
For `CCCCCCN1C[C@@H]2[C@H](C1)[C@@]2(C)c1cccc(NS(=O)(=O)C(C)C)c1`, the values for the Ki in experiment [1], in experiment [3] and in experiment [4] were 14 nM, 791 nM and 1580 nM, respectively. Besides, the inhibition in experiment [2] was found to be 18%.
`CCCCCCN1C[C@@H]2[C@H](C1)[C@@]2(CC)c1cccc(NS(C)(=O)=O)c1`: the Ki in experiment [1] was 50 nM; in experiment [3] it was 1340 nM; in experiment [4], more than 10000 nM.
For the molecule `CCCCCCN1C[C@@H]2[C@H](C1)[C@@]2(C)c1cccc(NS(=O)(=O)c2cccnc2)c1`, the inhibition constant Ki in experiment [1] was 71 nM; in experiment [3], 1530 nM; in experiment [4], more than 10000 nM.
For `CC[C@]1(c2cccc(NS(C)(=O)=O)c2)[C@@H]2CN(CC3Cc4ccccc4C3O)C[C@@H]21` (stereo not given in full), the Ki was 0.07 nM in experiment [1]; 0.08 nM on Mu-type opioid receptor [5]; 0.1 nM at Mu-type opioid receptor [6]; 4.5 nM in experiment [3]; 19 nM in experiment [4].
As to `CC[C@]1(c2cccc(NS(C)(=O)=O)c2)[C@@H]2CN(CC3Cc4ccccc4C3)C[C@@H]21`, the inhibition constant (Ki) was determined as 0.2 nM in experiment [1], 22 nM in experiment [3] and 29 nM in experiment [4].
In the case of `CCS(=O)(=O)Nc1cccc([C@@]2(C)[C@@H]3CN(CCCc4ccccc4)C[C@@H]32)c1`, the values for the Ki in experiment [1], in experiment [3] and in experiment [4] were 37 nM, 219 nM and 2900 nM, respectively.

One may read the Ki as the dissociation constant of the complex between target and ligand, obtained from inhibition or displacement. A high value points to lower affinity. A word on the inhibition: it is the change of the read-out against control, counted positive when it falls.
